Screens: PubChem, Johns Hopkins Ion Channel Center
TRPC6 act – mouse TRPC6 channel activators, primary screen, cell-based, HEK293, membrane potential dye; B-score at 10 µM; HEK293-TRPC6 membrane potential dye fluorescence; hits give high values; actives 0.13% (n = 310,000); AID 2550, 2010;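 active = B-score of the integrated fluorescence ratio above library mean plus 3 SD, and starting fluorescence ratio within library mean plus 5 SD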;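 note: higher score means more depolarization so channel activation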
Target sequence (Q61143 whole entry, looked up): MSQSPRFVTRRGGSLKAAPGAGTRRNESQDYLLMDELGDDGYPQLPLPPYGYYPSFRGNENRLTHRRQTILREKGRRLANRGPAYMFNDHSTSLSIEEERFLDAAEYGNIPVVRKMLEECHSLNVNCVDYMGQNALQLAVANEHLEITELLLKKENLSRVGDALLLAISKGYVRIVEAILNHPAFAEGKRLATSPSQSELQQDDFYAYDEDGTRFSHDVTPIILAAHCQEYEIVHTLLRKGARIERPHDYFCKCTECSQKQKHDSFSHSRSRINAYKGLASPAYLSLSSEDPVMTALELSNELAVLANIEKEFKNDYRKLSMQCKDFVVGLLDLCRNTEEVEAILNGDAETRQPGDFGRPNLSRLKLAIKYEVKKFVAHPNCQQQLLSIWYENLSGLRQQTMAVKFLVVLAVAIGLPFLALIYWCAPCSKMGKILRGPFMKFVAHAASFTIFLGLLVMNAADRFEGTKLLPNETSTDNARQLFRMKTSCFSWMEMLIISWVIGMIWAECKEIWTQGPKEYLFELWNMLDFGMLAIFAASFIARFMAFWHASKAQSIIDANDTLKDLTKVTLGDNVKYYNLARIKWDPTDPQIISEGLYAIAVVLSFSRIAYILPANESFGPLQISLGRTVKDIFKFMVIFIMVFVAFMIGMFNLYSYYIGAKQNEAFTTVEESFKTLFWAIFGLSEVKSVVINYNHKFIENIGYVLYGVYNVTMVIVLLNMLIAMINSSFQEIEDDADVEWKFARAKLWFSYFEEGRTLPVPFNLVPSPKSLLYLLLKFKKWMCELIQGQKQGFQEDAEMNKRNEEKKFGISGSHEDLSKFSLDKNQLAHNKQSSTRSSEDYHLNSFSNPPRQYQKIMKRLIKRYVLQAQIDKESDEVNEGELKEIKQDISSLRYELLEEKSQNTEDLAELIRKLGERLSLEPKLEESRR
TRPC6 inhibitor – mouse TRPC6 channel inhibitors, primary screen, cell-based, HEK293, membrane potential dye | Short transient receptor potential channel 6 (Mus musculus), Q61143 | ACh-evoked depolarization; hits give low values | B-score at 10 µM | actives 1.1% (n = 310,000) | AID 2553, 2010;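 active = B-score under library mean minus 3 SD, initial fluorescence not abnormally high, positive integrated signal ratio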;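 note: B-score derived from integrated fluorescence ratio over the kinetic read; more negative B-score means stronger inhibition of depolarization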
TRPC4 potent – positive allosteric modulators of TRPC4, primary screen, cell-based, mouse TRPC4beta, HEK293 mu-opioid, Fluo-4 calcium; B-score at 10 µM; actives 0.42% (n = 310,000); DAMGO EC20, Fluo-4 Ca2+ flux; hits give high values;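 active = B-score of calcium response area above 5 SD of library B-scores, with initial fluorescence ratio within 5 SD of library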;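 note: B-score of integrated fluorescence ratio over time as area under calcium response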
TRPC4 inh – inhibitors of mouse TRPC4 channel, primary screen, Fluo4 calcium, HEK293 TRPC4beta/mu-opioid cells. Short transient receptor potential channel 4 (Mus musculus), Q9QUQ5. DAMGO-evoked Fluo4 calcium flux; hits give low values. B-score at 10 µM. actives 0.39% (n = 300,000);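 active = B-score over 3 SD under the library average, no early fluorescence shift, positive overall ratio signal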
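material = TRPC4beta/mu-opioid receptor HEK293 cell line | probe or stimulus = sequential submaximal and maximal DAMGO stimulation | compound dosing = one concentration per compound | measured by = Fluo4 Ca2+ flux fluorescence | evaluation = integrated fluorescence ratio relative to baseline, converted to per-well B score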
TRPC4 agonist – activators of mouse TRPC4 channel, primary screen, Fluo4 calcium, HEK293 TRPC4beta/mu-opioid cells; Short transient receptor potential channel 4 (Mus musculus), Q9QUQ5; Fluo4 calcium fluorescence; hits give high values; B-score at 10 µM; AID 2237, 2010; actives 0.49% (n = 310,000);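 active = B-score above 5 SD of library B-scores, and initial fluorescence ratio not above library mean plus 5 SD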;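 note: positive B-score marks a calcium rise read as TRPC4 activation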
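Assay system – TRPC4beta and mu-opioid receptor HEK293 stable cells · Measured by – Fluo4 fluorescence, kinetic · Schedule – dye loading 45 min room temperature, 110 s kinetic read · Read-out – B-scored integrated calcium fluorescence ratio · Controls – buffer and maximal DAMGO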
TRPC4 sel inh 2 – mouse TRPC4 off-target activity of TRPC6 inhibitors, second screen; shares compounds with TRPC6 inhibitor; HEK293 TRPC4/MOR, membrane potential dye fluorescence; channel activated by saturating DAMGO dose; inhibition, % at 10 µM; actives 42% (n = 920); AID 2776;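 active = compounds whose fluorescence signal differed from control wells by over 3 SD, either direction, in both duplicate plates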
TRPC4 spec – mouse TRPC4 modulation by TRPC6 hits, confirmation, selectivity assay for TRPC6 inhibitor project, cell-based, HEK293 TRPC4/mu-opioid, membrane potential dye. shares compounds with TRPC6 inhibitor. actives 61% (n = 920). membrane potential fluorescence. activity change, negative = inhibition, % at 10 µM;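 active = rise or fall in signal beyond 3 SD of buffer-only wells in both replicate plates, either sign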;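 note: integrated kinetic ratio of fluorescence range over baseline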
HEK293 MPD ctr 2-1 – nonspecific membrane potential effects, parental HEK293, confirmation, counter-screen for TRPC6 inhibitor project, cell-based, second counter screen | shares compounds with TRPC6 inhibitor | parental HEK293 membrane potential dye fluorescence; maximal acetylcholine challenge after compound addition | signal change vs control, % at 10 µM | actives 31% (n = 920);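 active = membrane potential signal moving either way by over 3 SD of the maximum-effect control, in both duplicate plates, meaning non-specific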
HEK293 MPD ctr-1 – membrane potential modulation in parental HEK293, confirmation, counter-screen for TRPC6 inhibitor project, cell-based | shares compounds with TRPC6 inhibitor | parental HEK293 membrane potential dye fluorescence | membrane potential signal change, % at 10 µM | actives 60% (n = 920) | AID 2780, 2010;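 active = membrane potential signal shifting up or down by more than 3 SD of buffer-only wells, on both duplicate plates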
HEK293 MPD ctr-2 – parental HEK293 membrane potential modulation, confirmation, counter-screen for TRPC6 modulator project, cell-based | shares compounds with TRPC6 inhibitor | membrane potential dye fluorescence | membrane potential signal change, % at 10 µM | actives 51% (n = 2,400);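 active = membrane potential signal moves up or down beyond 5 SD from buffer-only wells, on both duplicate plates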
HEK293 MPD ctr 2-2 – second counter-screen for TRPC6 modulators: effect in parental HEK293 cells. shares compounds with TRPC6 inhibitor. membrane potential dye fluorescence; after compound, maximal acetylcholine stimulation. inhibition, % at 10 µM. actives 14% (n = 2,400);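 active = membrane potential signal drops by more than 5 SD from the mean control signal, in both duplicate plates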;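 note: plate controls were acetylcholine ECmax control wells for no effect and buffer only wells for full effect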
TRPC4/MOR mod – TRPC4 modulation by TRPC6 hit compounds, confirmation, selectivity assay for TRPC6 modulator project, cell-based, HEK293 TRPC4/mu-opioid, membrane potential dye, mouse | shares compounds with TRPC6 inhibitor | membrane potential fluorescence | percent change from control (negative = decrease, positive = increase), % at 10 µM | actives 69% (n = 2,400);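 active = membrane potential signal moved up or down beyond 5 SD of buffer control wells, in both duplicate plates, actives on both sides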;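 note: plate controls were assay buffer wells for no effect and DAMGO maximal-effect wells for full effect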
TRPC4/MOR inh 2 – mouse TRPC4 off-target activity of TRPC6 modulators, second screen. inhibition, % at 10 µM. HEK293 TRPC4/mu-opioid, membrane potential dye fluorescence; stimulated with maximal-effect DAMGO. shares compounds with TRPC6 inhibitor. AID 488928. actives 55% (n = 2,400);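 active = drop in membrane potential signal beyond 5 SD of the control wells in both duplicate plates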;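 note: TRPC4 counter screen for TRPC6 hits run under conditions tuned for TRPC6 not TRPC4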
TRPC6 block conf – mouse TRPC6 channel inhibitors, confirmation, HEK293 cells, membrane potential dye, duplicate; ACh-evoked depolarization; actives 43% (n = 3,300); shares compounds with TRPC6 inhibitor; inhibition, % at 10 µM; AID 488960, 2010;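 active = fluorescence ratio falls more than 5 SD below the full-stimulation control mean, in both duplicate runs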;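 note: integrated fluorescence ratio of peak minus minimum over baseline after agonist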
TRPC6 act confirm – mouse TRPC6 channel activators, confirmation, HEK293 cells, membrane potential dye, duplicate; shares compounds with TRPC6 inhibitor; HEK293-TRPC6 membrane potential dye fluorescence, FDSS; activation, % at 10 µM; actives 11% (n = 2,800);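 active = ratio signal rise beyond 5 SD above unstimulated control wells' mean, seen in both duplicate runs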;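 note: plate controls were buffer EC0 wells for no effect and acetylcholine ECmax response for full effect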
* marks the source's active call; other numbers are inactive results; i = inactive; . = no result shown; + = active, no number. The list is not random: actives were taken first. Their share in the collection is about 2.3%.

SMILES	TRPC6 act	TRPC6 inhibitor	TRPC4 potent	TRPC4 inh	TRPC4 agonist	HEK293 MPD ctr-2	HEK293 MPD ctr 2-2	TRPC4/MOR mod	TRPC4/MOR inh 2	TRPC6 block conf	TRPC6 act confirm	others
Cc1cc(Cl)ccc1OCC(O)CNCCc1ccc(S(N)(=O)=O)cc1 (stereo not given)	i	i	i	i	i	.	.	.	.	.	.
C=CCOc1ccccc1CN1CCCCCC1	i	i	i	i	i	.	.	.	.	.	.
CCOC(=O)c1cnc2c(Cl)cccc2c1NCCCN1CCOCC1	i	-6.3*	i	i	i	-187%*	i	-30%*	38%*	44%*	i
CCOc1ccc(NC(=O)N(CCN2CCOCC2)Cc2ccc3c(c2)CCCN3CC)cc1	i	i	i	i	i	.	.	.	.	.	.
CCN(CC)CCCNc1nc2cc(OC)c(OC)cc2c2nc(-c3cccnc3)nn12	i	-8*	i	i	i	.	.	.	.	77%*	i	TRPC4 sel inh 2=65%*;TRPC4 spec=-30%*;HEK293 MPD ctr 2-1=-68%*;HEK293 MPD ctr-1=-446%*
CN(C)CCNS(=O)(=O)c1ccc(N2CCN(c3ccc(F)cc3)CC2)c([N+](=O)[O-])c1	i	-7*	i	i	i	.	.	.	.	52%*	i	TRPC4 sel inh 2=40%*;TRPC4 spec=-14%*;HEK293 MPD ctr 2-1=i;HEK293 MPD ctr-1=-278%*
O=c1oc2ccccc2nc1/C=C(\O)c1ccccc1	i	i	i	i	i	.	.	.	.	.	.
COc1ccc([C@@H]2[C@@H]3C(=O)N(C(C)(C)C)C(=O)[C@@H]3[C@]3(Cc4ccccc4)C(=O)N(c4ccc(Br)cc4)C(=O)N23)cc1	i	-6.1*	i	i	i	i	i	i	i	i	i
CCOC(=O)c1c2n(c3c(NCc4ccccc4)ncnc13)CCCC2	i	-5.2*	i	i	i	-94%*	66%*	-16%*	46%*	54%*	i
Cc1ccc(NC(=O)[C@@H](CC(C)C)NC(=O)[C@@H]2Cc3ccccc3CN2)cc1	i	-5.1*	i	i	i	i	i	i	46%*	66%*	i
